Data on six compounds can be found in ChEMBL document CHEMBL1132247, “Synthesis and nicotinic acetylcholine receptor in vivo binding properties of 2-fluoro-3-[2(S)-2-azetidinylmethoxy]pyridine: a new positron emission tomography ligand for nicotinic receptors” (J Med Chem, 1999).

The species entered for series [1] is Rattus norvegicus. Kind of series: Biodistribution in rat thalamus, expressed as percent I.D./g tissue. The series is classed as ADME, organism-based. Particulars: in vivo. The gist of the method: (§1)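 Male Sprague–Dawley rats (190–200 g) received 30 μCi (1.1 MBq) of the 18F-labelled tracer i.v. into a tail vein, formulated in physiological saline and given within 15 min of end of synthesis. Rats were decapitated at selected times, and the brain was removed and dissected on ice. Regions were weighed and gamma-counted alongside injected-dose aliquots, and values were expressed as % I.D./g tissue.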

The species named for series [2] is Rattus norvegicus. Kind of series: Biodistribution in rat cerebellum, expressed as percent I.D./g tissue. It counts as ADME, organism-based. To be noted: in vivo. The gist of the method: as §1
Series [3] is described as follows: Binding affinity towards human Nicotinic acetylcholine receptor was determined using [3H]epibatidine.
For series [4], the species on record is Rattus norvegicus. The series is described as follows: Biodistribution in rat superior coliculus, expressed as percent I.D./g tissue. The series is classed as ADME, organism-based. Particulars: in vivo. The gist of the method:
as §1

The nature of series [5]: Binding affinity towards human Nicotinic acetylcholine receptor was determined using [3H]-cytisine.
Series [6] has as its target Neuronal acetylcholine receptor; alpha4/beta2 (Homo sapiens, UniProt P17787+P43681). Kind of series: Binding affinity against human Nicotinic acetylcholine receptor alpha4-beta2.

Neuronal acetylcholine receptor; alpha4/beta2, sequence (P17787 whole entry): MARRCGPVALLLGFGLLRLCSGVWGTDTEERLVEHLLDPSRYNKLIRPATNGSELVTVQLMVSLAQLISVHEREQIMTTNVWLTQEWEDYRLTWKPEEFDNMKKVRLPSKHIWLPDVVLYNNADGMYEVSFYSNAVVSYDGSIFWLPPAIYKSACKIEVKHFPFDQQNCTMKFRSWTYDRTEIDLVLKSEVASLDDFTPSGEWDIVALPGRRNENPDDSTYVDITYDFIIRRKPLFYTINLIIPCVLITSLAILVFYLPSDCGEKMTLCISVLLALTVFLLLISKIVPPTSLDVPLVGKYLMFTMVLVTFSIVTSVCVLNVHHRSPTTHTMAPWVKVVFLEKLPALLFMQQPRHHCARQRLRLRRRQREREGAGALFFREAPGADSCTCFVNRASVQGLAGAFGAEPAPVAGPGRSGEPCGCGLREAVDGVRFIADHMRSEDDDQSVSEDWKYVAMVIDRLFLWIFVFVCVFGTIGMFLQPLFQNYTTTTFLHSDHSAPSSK
Neuronal acetylcholine receptor; alpha4/beta2, sequence (P43681 whole entry): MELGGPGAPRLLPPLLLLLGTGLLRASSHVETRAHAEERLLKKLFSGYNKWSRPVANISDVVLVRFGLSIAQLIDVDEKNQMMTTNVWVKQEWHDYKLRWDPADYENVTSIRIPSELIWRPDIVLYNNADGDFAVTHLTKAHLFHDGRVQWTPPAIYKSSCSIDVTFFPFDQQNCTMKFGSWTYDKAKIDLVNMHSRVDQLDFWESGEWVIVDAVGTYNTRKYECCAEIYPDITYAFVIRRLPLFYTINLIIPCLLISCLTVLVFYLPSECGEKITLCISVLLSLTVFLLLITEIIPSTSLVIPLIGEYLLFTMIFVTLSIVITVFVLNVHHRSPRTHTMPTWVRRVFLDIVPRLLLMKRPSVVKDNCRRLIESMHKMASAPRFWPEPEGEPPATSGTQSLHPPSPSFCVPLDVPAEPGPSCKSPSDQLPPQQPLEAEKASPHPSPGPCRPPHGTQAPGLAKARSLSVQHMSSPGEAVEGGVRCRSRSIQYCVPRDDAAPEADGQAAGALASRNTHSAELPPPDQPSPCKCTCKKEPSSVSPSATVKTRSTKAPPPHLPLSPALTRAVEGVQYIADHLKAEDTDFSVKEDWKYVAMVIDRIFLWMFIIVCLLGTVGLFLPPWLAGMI

As a reminder, the Ki is the dissociation constant of the complex between target and ligand, obtained from inhibition or displacement. Take `Fc1ncccc1OC[C@@H]1CCN1`: the figures for the Biodistribution in the series listed under Rattus norvegicus [1], in the series filed under Rattus norvegicus [2] and in the series filed under Rattus norvegicus [4] were 0.3%, 0.2% and 0.2%, respectively. Moreover, the Ki was determined as 0.046 nM in series [3] and 0.048 nM in series [5].
`c1cncc(OC[C@@H]2CCN2)c1`: the Ki in series [6] came out at 0.05 nM.
As for `O=c1cccc2n1CC1CNC[C@H]2C1` (single isomer, unassigned) [CYTISINICLINE], the Biodistribution in the series listed under Rattus norvegicus [1], in the series filed under Rattus norvegicus [2] and in the series filed under Rattus norvegicus [4] was 0.2% throughout.
Turning to `Clc1ccc(C2CC3CCC2N3)cn1` (stereo not drawn) [EPIBATIDINE], the Biodistribution in the series filed under Rattus norvegicus [1], in the series listed under Rattus norvegicus [2] and in the series listed under Rattus norvegicus [4] was 0.2% throughout.
On to `CN1C2CCCC1CC(NC(=O)c1nn(C)c3ccccc13)C2` (stereo not drawn) [GRANISETRON], for which the Biodistribution in the series filed under Rattus norvegicus [1] is recorded as 0.9%; in the series listed under Rattus norvegicus [2], 0.2%; in the series listed under Rattus norvegicus [4], 0.6%.
For `CNC(=O)Oc1ccc2c(c1)[C@]1(C)CCN(C)[C@@H]1N2C` [PHYSOSTIGMINE] the same measures were 0.5%, 0.2% and 0.4%.
